Screening data from PubChem BioAssay.
Many of the other results were omitted from the sample, so hits are more common in it than they were.
CHOP inh = CHOP inhibition in unfolded protein response; CHO-K1 CHOP-promoter luciferase, tunicamycin-induced, 15-18 h; inhibition, % at 10 µM; 3.8% of 220,000 active; AID 2732;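 active means compounds that reduced the stress-induced luciferase reporter signal by more than about 70% of percent inhibition, limit read from the data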
TLR4-MyD88 BLA = blocks binding of human TLR4 to MyD88; HeLa CL3-4 TLR4/MyD88 BLA complementation, FRET ratio; inhibition, % at 8.4 µM; 0.18% of 200,000 active; AID 861; in the data active means inhibition above about 25%
Target sequence (O00206 whole entry, looked up): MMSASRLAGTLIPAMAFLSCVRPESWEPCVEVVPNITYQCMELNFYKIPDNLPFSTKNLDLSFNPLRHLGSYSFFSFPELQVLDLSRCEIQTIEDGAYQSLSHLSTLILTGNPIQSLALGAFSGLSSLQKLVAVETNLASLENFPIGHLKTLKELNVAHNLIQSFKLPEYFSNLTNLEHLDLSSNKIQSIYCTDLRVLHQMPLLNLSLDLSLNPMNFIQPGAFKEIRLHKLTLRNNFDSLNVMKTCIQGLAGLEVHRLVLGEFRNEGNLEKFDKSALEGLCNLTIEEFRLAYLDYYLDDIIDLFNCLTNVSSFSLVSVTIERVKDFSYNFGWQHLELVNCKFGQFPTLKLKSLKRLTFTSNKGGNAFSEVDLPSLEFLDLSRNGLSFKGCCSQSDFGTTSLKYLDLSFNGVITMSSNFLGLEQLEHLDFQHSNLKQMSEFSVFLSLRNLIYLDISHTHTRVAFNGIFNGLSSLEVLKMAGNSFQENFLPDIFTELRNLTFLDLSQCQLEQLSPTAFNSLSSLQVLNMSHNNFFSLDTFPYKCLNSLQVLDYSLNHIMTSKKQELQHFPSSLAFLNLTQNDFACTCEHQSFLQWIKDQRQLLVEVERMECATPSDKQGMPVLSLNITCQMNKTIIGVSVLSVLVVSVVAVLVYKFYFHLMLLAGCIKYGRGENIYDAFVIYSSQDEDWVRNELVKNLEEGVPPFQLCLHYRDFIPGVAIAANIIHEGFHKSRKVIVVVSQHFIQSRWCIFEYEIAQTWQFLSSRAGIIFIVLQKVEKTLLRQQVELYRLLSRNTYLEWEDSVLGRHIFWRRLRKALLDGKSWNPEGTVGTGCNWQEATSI
Target sequence (Q99836 whole entry, looked up): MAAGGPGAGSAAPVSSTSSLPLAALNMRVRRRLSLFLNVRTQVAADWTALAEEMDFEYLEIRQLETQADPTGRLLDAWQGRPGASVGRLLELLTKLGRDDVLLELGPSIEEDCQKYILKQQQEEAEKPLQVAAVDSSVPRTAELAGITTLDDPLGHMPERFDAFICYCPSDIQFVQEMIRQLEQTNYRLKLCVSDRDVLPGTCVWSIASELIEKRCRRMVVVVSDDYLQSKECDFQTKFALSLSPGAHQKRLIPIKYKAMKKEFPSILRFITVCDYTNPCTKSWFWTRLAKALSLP
NOD2 RIPK2 PPI = inhibitors of human NOD2-RIPK2 interaction; inhibition, % at 4.98 µM; O43353; 0.38% of 360,000 active; CHO BLA complementation NOD2-RIPK2, CCF4 ratio; in the data active means inhibition above about 21%
UPR CHOP act = apoptotic UPR (CHOP) activation | 0.34% of 330,000 active | activation, % at 10 µM | CHO-CHOP luciferase reporter, luminescence; percent of tunicamycin response over DMSO baseline;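 active means at 10 µM dose, activation of 40% or more, normalized to positive control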
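System: CHO CHOP reporter cells. Amount: 500 cells per well. Buffer or medium: F12 medium, 10% FBS. Compound dosing: one dose, 10 µM in 0.5% DMSO. Incubation: 6 h compound exposure at 37 °C after overnight seeding. Technique: Steady-Glo luciferase luminescence. Benchmarks: tunicamycin and DMSO controls.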
UPR XBP1 act = activators of adaptive arm of unfolded protein response (XBP1); CHO-XBP1 luciferase reporter, IRE1-XBP1 UPR activation, luminescence; percent of tunicamycin response, DMSO as zero; AID 463104; activation, % at 20 µM; 0.33% of 330,000 active;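 active means versus positive control, 20 µM dose yields 30% or more activation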
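Material – CHO cell line with stable XBP1 luciferase reporter · Buffer or medium – F12 plus 10% FBS · Compound – single point, 20 µM final compound, 1% DMSO · Schedule – 16-18 h cell attachment at 37 °C, then 6 h compound exposure · Signal – Steady-Glo luminescence read · Benchmarks – high control tunicamycin 10 µg/mL final, low control DMSO vehicle only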
TLR9-MyD88 inh = TLR9-MyD88 interaction inhibition | CHO BLA complementation TLR9-MyD88, CCF4 FRET ratio | inhibition, % at 4.98 µM | Q9NR96+Q99836 | 0.21% of 340,000 active;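 active means inhibition above the mean over all tested compounds plus 3 SD, cut at about 21% in these data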
UPR CHOP confirm = confirmation of apoptotic unfolded protein response (CHOP) activators. 64% of 1,000 active. AID 463112. activation, % at 10 µM. CHO-CHOP cells, CHOP-luciferase reporter luminescence; percent of tunicamycin response, DMSO as zero. shares compounds with UPR CHOP act; in the data active means activation above about 33%
XBP1 UPR conf = adaptive UPR (XBP1) activation, confirmed; AID 485299; CHO-XBP1 IRE1-XBP1 luciferase reporter, luminescence; shares compounds with UPR XBP1 act; 63% of 1,000 active; activation, % at 20 µM;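 active means reporter signal at least 30% of the positive control's activation in two or more of four replicate wells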
A number is an active result; i = inactive; nt = no result given.

SMILES | CHOP inh | TLR4-MyD88 BLA | NOD2 RIPK2 PPI | UPR CHOP act | UPR XBP1 act | TLR9-MyD88 inh | UPR CHOP confirm | XBP1 UPR conf
O=C(N/N=C/c1cccc([N+](=O)[O-])c1)c1cc2c(ccc3ccccc32)o1 | i | i | i | 104 | 40 | i | 77 | i
CC1(C)C=Cc2c(c3c(c4c(=O)c(-c5ccc(O)cc5)coc24)OC(C)(C)CC3)O1 | 92 | i | i | 87 | 54 | i | 44 | 64
O=S1(=O)CC(N2CCCC2)CN1Cc1cn(Cc2ccccc2)nn1 (configuration not stated) | nt | nt | i | nt | nt | nt | nt | nt
COc1cccc(NC(=O)c2ccccc2)c1 | nt | nt | i | i | i | i | nt | nt
OC1COC(c2ccccc2)OC1C1OC(c2ccccc2)OCC1O (configuration not stated) | nt | nt | i | nt | nt | i | nt | nt
COC(=O)C1=CN(c2ccc(F)cc2)C(N)=C(C#N)C1c1cccc(OC)c1OC (configuration not stated) | nt | nt | i | nt | nt | nt | nt | nt
CCOc1ccc(-n2nc3ccc(NC(=O)c4ccc5c(c4)OCCO5)cc3n2)cc1 | 76 | i | i | 73 | 155 | i | i | 122
Nc1nc2c(ncn2[C@@H]2O[C@H](CNC(=O)[C@H](N)C3CCCCC3)[C@@H](O)[C@H]2O)c(=O)[nH]1 | nt | nt | i | nt | nt | nt | nt | nt
CCCCC(=O)N(C)c1c(CC)nc2c(OCCOc3ccccc3)cccn12 | nt | nt | i | nt | nt | nt | nt | nt
CN(CC(=O)NCCc1ccc(S(N)(=O)=O)cc1)CC(=O)Nc1ccccc1C(F)(F)F | nt | nt | i | i | i | i | nt | nt
CCc1ccc(NC(=O)COc2ccc(/C=C(/C#N)c3nc4ccccc4[nH]3)cc2OC)cc1 | 87 | i | i | 172 | 192 | i | i | i
Cc1cnc(NC(=O)c2cc(S(=O)(=O)N(C)C)ccc2N2CCCC2)s1 | nt | nt | i | 96 | 98 | nt | 105 | 87
Cc1ccc(-n2nnnc2SCC(=O)Nc2nc(-c3ccc(F)cc3)cs2)cc1C | i | i | i | i | i | i | nt | nt
O=C(/C=C1\NC2(CCCC2)Cc2ccccc21)C(=O)N/N=C/c1ccc(O)c(O)c1 | i | i | i | 124 | 92 | i | 68 | 80
COc1ccc2nc(C)cc(SCC(=O)N/N=C/c3ccco3)c2c1 | nt | nt | i | i | i | i | nt | nt
C=C(C)C1CC=C(C)/C(=N/NC(=O)COc2cccc(C)c2)C1 (configuration not stated) | i | i | i | i | i | i | nt | nt
Cc1ccc(-c2nn(-c3ccccc3)cc2/C=C/C(=O)Nc2nccs2)cc1 | 93 | i | i | 45 | 50 | i | i | i
O=C(COc1ccc(/C=N/NC(=O)c2cc3ccccc3o2)cc1Br)Nc1ccccc1 | i | i | i | 275 | 107 | i | 58 | 45
Cc1ccc(N=CC2=C(O)CC(c3ccco3)CC2=O)cc1 (configuration not stated) | i | i | i | i | i | i | nt | nt
O=C(Nc1nc(-c2ccc(F)c(F)c2)cs1)Nc1ccc(F)cc1F | nt | nt | i | 47 | 74 | i | 53 | 123
COC(=O)[C@@]12C[C@@H](CC(=O)NCCCN3CCCC3=O)C(=O)N(CCc3ccc(OC)c(OC)c3)C1=CCC(C)(C)C2 | nt | nt | i | nt | nt | nt | nt | nt
Cc1cccc(C(=O)OCC(=O)N2c3ccccc3CC2C)c1C (configuration not stated) | nt | nt | i | nt | nt | i | nt | nt
CC(=O)Nc1ccc(N=Cc2c(O)c(C(=O)Nc3ccccc3)cc3ccccc23)cc1 | i | i | nt | 45 | 90 | nt | 43 | i
Cc1ccc(C(=O)Cn2c(C(=O)/C=C/c3ccccc3)nc3ccccc32)cc1 | i | i | i | 249 | 32 | i | 325 | 46
Cc1ccc(C(C[N+](=O)[O-])n2nc(C)cc2C)cc1 (configuration not stated) | i | i | i | 57 | 55 | i | 83 | i
SMILES | CHOP inh | TLR4-MyD88 BLA | NOD2 RIPK2 PPI | UPR CHOP act | UPR XBP1 act | TLR9-MyD88 inh | UPR CHOP confirm | XBP1 UPR conf
Cc1ccc2c(c1)C(c1ccc([N+](=O)[O-])cc1)=NNC(c1ccc(Br)cc1)=N2 | 94 | i | i | 75 | 84 | i | i | 74
CCOc1cc(/C=C2/C(=N)N3C=CSC3=NC2=O)ccc1OCCCOc1ccccc1C | 85 | i | i | 78 | 265 | i | 36 | 134
CCCCCCCC(=O)Nc1ccc(C(=O)N/N=C/c2cccc([N+](=O)[O-])c2)cc1 | i | i | i | 193 | 237 | i | 183 | 145
O=S1(=O)N[C@H](Cc2ccccc2)COc2cc(N3CCN(Cc4ccccc4F)CC3)ccc21 | nt | nt | i | nt | nt | nt | nt | nt
C=Cc1ccc(N=Cc2c(O)ccc3ccccc23)cc1 | nt | nt | i | i | i | i | nt | nt
Cc1cccnc1Nc1nc(-c2ccc(O)c(O)c2)cs1 | i | i | i | 155 | 30 | i | 114 | 43
COc1cc(NS(=O)(=O)c2cc(NC(C)=O)ccc2OC)c(OC)cc1NC(=O)c1ccccc1 | nt | nt | i | nt | nt | i | nt | nt
FC(F)(F)c1nnc2c(Sc3ccccc3)nc3ccc(Cl)cc3n12 | i | i | i | 233 | 115 | i | 152 | 124
COC(=O)c1c(NC(=O)CC2Nc3ccccc3NC2=O)sc(C)c1C (configuration not stated) | i | i | i | 160 | 47 | i | 40 | 31
Cn1c(NC(=O)/C=C\c2ccccc2)cc(=O)n(C)c1=O | i | i | i | i | i | i | nt | nt
CS(=O)(=O)Oc1ccc2c(c1)O/C(=C\C=C\c1ccccc1)C2=O | i | nt | i | 154 | 47 | i | 34 | i
CCc1ccc(-n2c(SCC(=O)c3ccc4c(c3)NC(=O)CO4)nc3ccccc3c2=O)cc1 | i | i | i | 62 | 61 | i | 115 | 118
CCOc1ccc(NC(=O)c2ccccc2NC(=O)CN2CCCCCC2)cc1 | nt | nt | i | i | i | i | nt | nt
Cc1ccc(NC(=O)c2ccc(N/N=C/c3cccc(O)c3)c([N+](=O)[O-])c2)cc1 | i | i | i | 63 | 51 | i | 52 | 39
CCCn1c(CN(C)Cc2ccccc2)nc2c1c(=O)n(C)c(=O)n2C | i | i | i | i | i | i | nt | nt
c1ccc(N=Nc2ccc3cccccc2-3)cc1 | nt | nt | i | 67 | 83 | i | i | 60
CCOC(=O)Cc1csc(/N=C/c2c(O)n(-c3ccc(C)c(C)c3)c(=O)c3ccccc23)n1 | i | i | i | 66 | 95 | i | 63 | 155
